From ChEMBL document CHEMBL3627639, “Structure-activity relationships of amide-phosphonate derivatives as inhibitors of the human soluble epoxide hydrolase” (Bioorg Med Chem, 2015) come the findings set out here.

Structures are written as SMILES. Converted amounts (≈) assume the structure as drawn.

One data set concerns the target T1, Bifunctional epoxide hydrolase 2 (Homo sapiens, UniProt P34913).
T1 sequence (P34913 whole entry): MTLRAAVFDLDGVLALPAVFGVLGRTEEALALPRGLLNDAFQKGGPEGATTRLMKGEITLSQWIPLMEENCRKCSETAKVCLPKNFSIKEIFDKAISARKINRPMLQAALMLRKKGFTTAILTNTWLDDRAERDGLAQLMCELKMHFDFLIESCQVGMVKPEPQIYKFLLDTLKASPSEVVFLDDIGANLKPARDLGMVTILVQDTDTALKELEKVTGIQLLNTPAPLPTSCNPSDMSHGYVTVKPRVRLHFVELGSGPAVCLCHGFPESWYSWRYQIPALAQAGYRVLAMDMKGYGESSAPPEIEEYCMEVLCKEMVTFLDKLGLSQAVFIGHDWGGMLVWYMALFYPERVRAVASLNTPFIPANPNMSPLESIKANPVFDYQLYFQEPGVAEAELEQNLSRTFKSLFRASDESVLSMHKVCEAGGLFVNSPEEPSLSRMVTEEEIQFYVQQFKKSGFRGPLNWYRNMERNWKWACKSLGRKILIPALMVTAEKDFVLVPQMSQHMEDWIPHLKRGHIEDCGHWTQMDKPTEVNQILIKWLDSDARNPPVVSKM
Description: Inhibition of recombinant human sEH expressed in baculovirus infected insect Sf9 cells using CMNPC as substrate assessed as 6-methoxy-2-naphthadehyde level after 10 mins by fluorescence assay. The gist of the method:
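Recombinant human sEH (6xHis-tagged, expressed in Sf9 cells, tag removed with TEV protease, purified by metal affinity then anion exchange; 1 nM) preincubated with compound in DMSO for 10 min in 25 mM Bis–Tris/HCl pH 7.0 at 30 °C. CMNPC substrate added (5 µM). 6-Methoxy-2-naphthaldehyde read at ex 330/em 465 nm over 10 min. IC50 by regression of ≥5 points; mean of three runs.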
As usually defined, the IC50 is the midpoint of a concentration-inhibition curve. With `CCOP(=O)(OCC)C(Nc1ccc(CNC(=O)C23CC4CC(CC(C4)C2)C3)cc1)c1ccc(F)cc1` (stereo not given), the IC50 came out at 120 nM.

For `CCOP(=O)(OCC)C(Nc1ccc(CNC(=O)CC23CC4CC(CC(C4)C2)C3)cc1)C(C)(C)C` (stereo not given), the IC50 stood at 1.9 nM.

For `CC(C)(C)C(Nc1ccc(CNC(=O)NC23CC4CC(CC(C4)C2)C3)cc1)P(=O)(OCC(F)(F)F)OCC(F)(F)F` (stereo not given), the IC50 was determined as 3.8 nM.

In the case of `CCOP(=O)(OCC)C(Nc1ccc(CNC(=O)Cc2ccc3ccccc3c2)cc1)C(C)(C)C` (stereo not given), the IC50 was 3.4 nM.

Turning to `CCOP(=O)(OCC)C(Nc1ccc(CNC(=O)C23CC4CC(CC(C4)C2)C3)cc1)c1ccc(C#N)cc1` (stereo not given), the IC50 amounted to 108 nM.

In the case of `CC(C)OP(=O)(OC(C)C)C(Nc1ccc(CNC(=O)NC23CC4CC(CC(C4)C2)C3)cc1)C(C)(C)C` (stereo not given), the IC50 came to 1.7 nM.

In the case of `CCOP(=O)(OCC)C(Nc1ccc(CNC(=O)c2ccc3cc(O)ccc3c2)cc1)C(C)(C)C` (stereo not given), the IC50 came out at 17 nM.

Consider `CCOP(=O)(OCC)C(Nc1ccc(CNC(=O)C23CC4CC(CC(C4)C2)C3)cc1)c1ccc(C)cc1` (stereo not given), for which the IC50 worked out at 130 nM.

On to `CCOP(=O)(OCC)C(Nc1ccc(CNC(=O)c2ccc(OC(F)(F)F)cc2)cc1)C(C)(C)C` (stereo not given), for which the IC50 turned out to be 24 nM.

Regarding `CCOP(=O)(OCC)C(Nc1ccc(CNC(=O)C2CCCCC2)cc1)C(C)(C)C` (stereo not given), the IC50 turned out to be 23 nM.

As for `CCOP(=O)(OCC)C(Nc1ccc(CNC(=O)C23CC4CC(CC(C4)C2)C3)cc1)c1ccc(C(=O)OC)cc1` (stereo not given), the IC50 stood at 230 nM.

As for `CCOP(=O)(OCC)C(Nc1ccc(COC(=O)C23CC4CC(CC(C4)C2)C3)cc1)C(C)(C)C` (stereo not given), the IC50 is more than 1000 nM.

Regarding `CCOP(=O)(OCC)C(Nc1ccc(CNC(=O)C23CC4CC(CC(C4)C2)C3)cc1)C1CCCCC1` (stereo not given), the IC50 stood at 46 nM.

For `CCCC(Nc1ccc(CNC(=O)C23CC4CC(CC(C4)C2)C3)cc1)P(=O)(OCC)OCC` (stereo not given), the IC50 came to 58 nM.

On to `CCOP(=O)(OCC)C(Nc1ccc(CNC(=O)C23CC4CC(CC(C4)C2)C3)cc1)c1ccc(C(C)(C)C)cc1` (stereo not given), for which the IC50 was 192 nM.

Turning to `CCOP(=O)(OCC)C(Nc1ccc(CNC(=O)C23CC4CC(CC(C4)C2)C3)cc1)C(C)(C)C` (stereo not given), the IC50 amounted to 5.1 nM.

Turning to `CCOP(=O)(OCC)C(Nc1ccc(CCNC(=O)C23CC4CC(CC(C4)C2)C3)cc1)C(C)(C)C` (stereo not given), the IC50 is 8.2 nM.

For the molecule `CCOP(=O)(OCC)C(Nc1ccc(CNC(=O)C23CC4CC(CC(C4)C2)C3)cc1)c1ccccc1` (stereo not given), the IC50 stood at 45 nM.

Take `CCOP(=O)(OCC)C(Nc1ccc(NC(=O)C23CC4CC(CC(C4)C2)C3)cc1)C(C)(C)C` (stereo not given): the IC50 turned out to be 37 nM.

Consider `CCOP(=O)(OCC)C(Nc1ccc(CNC(=O)NC23CC4CC(CC(C4)C2)C3)cc1)C(C)(C)C` (stereo not given), for which the IC50 is 0.96 nM.

Turning to `CC(C)(C)C(Nc1ccc(CNC(=O)NC23CC4CC(CC(C4)C2)C3)cc1)P(=O)(OCc1ccccc1)OCc1ccccc1` (stereo not given), the IC50 stood at 2.6 nM.

For the molecule `CC(C)OP(=O)(OC(C)C)C(Nc1ccc(CNC(=O)C23CC4CC(CC(C4)C2)C3)cc1)C(C)(C)C` (stereo not given), the IC50 turned out to be 6.7 nM.

As to `CCOP(=O)(OCC)C(Nc1ccc(CNC(=O)C23CC4CC(CC(C4)C2)C3)cc1)c1ccncc1` (stereo not given), the IC50 came out at 185 nM.

Take `CC(C)(C)C(Nc1ccc(CNC(=O)C23CC4CC(CC(C4)C2)C3)cc1)P(=O)(OCC(F)(F)F)OCC(F)(F)F` (stereo not given): the IC50 came to 30 nM.

Take `CCOP(=O)(OCC)C(Nc1ccc(CNC(=O)C23CC4CC(CC(C4)C2)C3)cc1)C(=O)c1ccccc1` (stereo not given): the concentration for half-maximal inhibition (IC50) amounted to 69 nM.

Turning to `CCCCOP(=O)(OCCCC)C(Nc1ccc(CNC(=O)C23CC4CC(CC(C4)C2)C3)cc1)C(C)(C)C` (stereo not given), the IC50 stood at 26 nM.

As to `CCOP(=O)(OCC)C(CC(C)(C)C)Nc1ccc(CNC(=O)C23CC4CC(CC(C4)C2)C3)cc1` (stereo not given), the IC50 was 41 nM.

With `CCOP(=O)(OCC)C(Nc1ccc(CNC(=O)C2CCc3ccccc3C2)cc1)C(C)(C)C` (stereo not given), the IC50 came to 3 nM.

On to `CCOP(=O)(OCC)C(Nc1ccc(CNC(=O)C23CC4CC(CC(C4)C2)C3)cc1)C1CC1` (stereo not given), for which the IC50 was found to be 21 nM.

`CC(C)(C)C(Nc1ccc(CNC(=O)C23CC4CC(CC(C4)C2)C3)cc1)P(=O)(OCc1ccccc1)OCc1ccccc1` (stereo not given): the IC50 turned out to be 42 nM.

With `CC(C)COP(=O)(OCC(C)C)C(Nc1ccc(CNC(=O)NC23CC4CC(CC(C4)C2)C3)cc1)C(C)(C)C` (stereo not given), the IC50 worked out at 1.8 nM.

Consider `CCOP(=O)(OCC)C(Nc1ccc(CCC(=O)NC23CC4CC(CC(C4)C2)C3)cc1)C(C)(C)C` (stereo not given), for which the IC50 was determined as 43 nM.

`CCCCOP(=O)(OCCCC)C(Nc1ccc(CNC(=O)NC23CC4CC(CC(C4)C2)C3)cc1)C(C)(C)C` (stereo not given): the IC50 was found to be 3 nM.

With `CCOP(=O)(OCC)C(Nc1ccc(CNC(=O)C23CC4CC(CC(C4)C2)C3)cc1)c1ccc(OC)cc1` (stereo not given), the IC50 is 199 nM.

As for `CC(C)COP(=O)(OCC(C)C)C(Nc1ccc(CNC(=O)C23CC4CC(CC(C4)C2)C3)cc1)C(C)(C)C` (stereo not given), the IC50 was determined as 16 nM.

Turning to `CCOP(=O)(OCC)C(Nc1ccc(CNC(=O)C23CC4CC(CC(C4)C2)C3)cc1)c1ccc2ccccc2c1` (stereo not given), the IC50 was found to be 186 nM.

Test system in the next data set: not listed separately
Description: Aqueous solubility of the compound in sodium phosphate buffer at pH 7.4 at 25 +/- 1.5 degC by light scattering method. Type of data set: physicochemical. Summed up: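 Compound stock in DMSO added at varied concentrations to 0.1 M sodium phosphate pH 7.4, final DMSO:buffer 5:95 (v/v). Turbidity read as OD at 650 nm at 25 ± 1.5 °C. Signal-to-noise ≥2 counted as insoluble. Mean of three separate measurements.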
By solubility (kinetic) is commonly meant the concentration staying in solution when a stock, usually in DMSO, is diluted into the medium. `CCOP(=O)(OCC)C(Nc1ccc(CNC(=O)CC23CC4CC(CC(C4)C2)C3)cc1)C(C)(C)C` (stereo not given) had a kinetic solubility of 62 µM (≈ 31.3 µg/mL).

For `CCOP(=O)(OCC)C(Nc1ccc(CNC(=O)Cc2ccc3ccccc3c2)cc1)C(C)(C)C` (stereo not given), the solubility (kinetic) is 78 µM (≈ 38.7 µg/mL).

`CCOP(=O)(OCC)C(Nc1ccc(CNC(=O)C23CC4CC(CC(C4)C2)C3)cc1)C(C)(C)C` (stereo not given): the kinetic solubility was determined as 125 µM (≈ 61.3 µg/mL). This solubility kinetic is about 1.6-fold higher than that of the molecule before.

In turn, `CCOP(=O)(OCC)C(Nc1ccc(CNC(=O)NC23CC4CC(CC(C4)C2)C3)cc1)C(C)(C)C` (stereo not given) had a kinetic solubility of 78 µM (≈ 39.4 µg/mL).
